Data set [1] has as its system Human adenovirus 5. Description: Antiviral activity against Human adenovirus 5 infected in 293beta5 cells assessed as inhibition of plaque formation incubated for 7 days by GFP reporter gene assay. In kind it is functional, organism-based. The conditions noted are these: Human mastadenovirus C, 293beta5, 168 h. The method in brief:
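HAdV5-GFP plaque assay in 293β5 cells at low MOI. Inhibition is expressed as percent of the infected control, with single-dose screening at 10 μM. Compounds giving >90% inhibition went on to IC50 determination. Values are means ± SD of triplicate samples from three independent experiments.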

Data set [2] can be described thus: Cytotoxicity against human A549 cells assessed as reduction in cell viability after 48 hrs by alamar blue assay. In kind it is cell-based.
Data set [3] in a line: Selectivity index, ratio of CC50 for cytotoxicity against human A549 cells to IC50 for antiviral activity against Human adenovirus 5 infected in 293beta5 cells assessed as inhibition of plaque formation after 7 days. It counts as toxicity, cell-based. Particulars: read-out: Ratio CC50/IC50.

21 compounds from ChEMBL document CHEMBL4402567, “Structure-Activity Relationship Studies on Diversified Salicylamide Derivatives as Potent Inhibitors of Human Adenovirus Infection” (J Med Chem, 2020) can be followed below.

SMILES strings stand for the structures.

The term IC50 denotes the concentration that gives 50% inhibition. Usually CC50 stands for the concentration that lowers cell viability or growth by half. As for `CC(C)[C@H](NC(=O)c1cc(Cl)ccc1O)C(=O)Nc1ccc(F)c(F)c1`, the concentration for half-maximal inhibition (IC50) in data set [1] turned out to be 2.96 µM. Moreover, the CC50 at 48 h in data set [2] worked out at 95 µM. In data set [3], the selectivity ratio at 168 h was 32.1.
In the same order, the values of `O=C(NCc1ccc(C(F)(F)F)c(F)c1)c1cc(Cl)ccc1O` are 1.4 µM, 22.3 µM and 15.9.
Take `O=C(NCc1ccc(C(F)(F)F)cc1)c1cc(Cl)ccc1O`: the IC50 in data set [1] came out at 2.59 µM. Besides, the CC50 at 48 h in data set [2] was determined as 23.9 µM. Also, the selectivity ratio at 168 h in data set [3] was found to be 9.2.
For `O=C(NCc1ccc(C(F)(F)F)cc1F)c1cc(Cl)ccc1O`, the 50% inhibitory concentration (IC50) in data set [1] is 1.32 µM. The CC50 at 48 h in data set [2] stood at 45.6 µM. Also, the selectivity ratio at 168 h in data set [3] turned out to be 34.6.
The corresponding values for `CC(C)[C@H](NC(=O)c1cc(Cl)ccc1O)C(=O)Nc1cc(F)cc(C(F)(F)F)c1` are 0.66 µM, 43 µM and 65.2.
On to `CS(=O)(=O)Nc1ccc(Cl)cc1C(=O)NCC(=O)Nc1ccc([N+](=O)[O-])cc1Cl`, for which, in data set [1], the IC50 was found to be 9.65 µM. The CC50 at 48 h in data set [2] worked out at 141 µM. Also, the selectivity ratio at 168 h in data set [3] is 14.6.
In the same order, the values of `Cc1ccc(CNC(=O)c2cc(Cl)ccc2O)cc1` are 8.12 µM, 87.7 µM and 10.8.
`O=C(NCc1ccc(Cl)cc1)c1cc(Cl)ccc1O`: the IC50 in data set [1] worked out at 3.57 µM. The CC50 at 48 h in data set [2] stood at 27.1 µM. Moreover, in data set [3], the selectivity ratio at 168 h was 7.6.
As to `O=C(Cc1cc(Cl)ccc1O)Nc1cc(F)cc(C(F)(F)F)c1`, the IC50 in data set [1] turned out to be 4.92 µM. The CC50 at 48 h in data set [2] was 23.7 µM. Also, the selectivity ratio at 168 h in data set [3] was found to be 4.8.
For `CC(C)[C@H](NC(=O)c1cc(Cl)ccc1O)C(=O)Nc1cc(C(F)(F)F)cc(C(F)(F)F)c1`, in data set [1], the IC50 is 0.4 µM. Besides, in data set [2], the CC50 at 48 h is 30.9 µM. Further, the selectivity ratio at 168 h in data set [3] amounted to 77.4.
For the compound `O=C(NCCc1ccc(F)cc1)c1cc(Cl)ccc1O`, the IC50 in data set [1] is 3.94 µM. Also, in data set [2], the CC50 at 48 h came out at 154 µM. For the same compound, in data set [3], the selectivity ratio at 168 h is 39.1.
Turning to `CC(C)(C)OC(=O)CC[C@H](NC(=O)c1cc(Cl)ccc1O)C(=O)Nc1ccc([N+](=O)[O-])cc1Cl`, the half-maximal inhibitory concentration (IC50) in data set [1] is 0.67 µM. The CC50 at 48 h in data set [2] came to 22.9 µM. Further, the selectivity ratio at 168 h in data set [3] amounted to 34.2.
The corresponding values for `O=C(Nc1cc(F)cc(C(F)(F)F)c1)c1ccccc1O` are 1.07 µM, 16.3 µM and 15.2.
With `O=C(N[C@@H](Cc1ccccc1)C(=O)Nc1cc(C(F)(F)F)cc(C(F)(F)F)c1)c1cc(Cl)ccc1O`, the IC50 in data set [1] was 0.4 µM. Besides, the CC50 at 48 h in data set [2] worked out at 17.9 µM. Also, the selectivity ratio at 168 h in data set [3] was 44.9.
In the same order, the values of `C[C@H](NC(=O)c1cc(Cl)ccc1O)C(=O)Nc1ccc([N+](=O)[O-])cc1Cl` are 3.85 µM, 100 µM and 26.
In the same order, the values of `O=C(NCc1ccc(F)cc1Cl)c1cc(Cl)ccc1O` are 2.56 µM, 30.9 µM and 12.1.
Regarding `O=C(NCc1cc(F)cc(C(F)(F)F)c1)c1cc(Cl)ccc1O`, in data set [1], the IC50 is 2.4 µM. The CC50 at 48 h in data set [2] came out at 36.3 µM. Besides, in data set [3], the selectivity ratio at 168 h was determined as 15.1.
In the same order, the values of `O=C(NCc1ccc(Cl)cc1Cl)c1cc(Cl)ccc1O` are 1.73 µM, 30.9 µM and 17.9.
`O=C(NCc1ccc([N+](=O)[O-])cc1)c1cc(Cl)ccc1O`: in data set [1], the IC50 amounted to 6.56 µM. Also, in data set [2], the cytotoxic concentration (CC50) at 48 h worked out at 175 µM. Further, the selectivity ratio at 168 h in data set [3] was 26.7.
The corresponding values for `Cc1ccc(O)c(C(=O)Nc2cc(F)cc(C(F)(F)F)c2)c1` are 0.65 µM, 15.2 µM and 23.3.
As for `O=C(Nc1cc(F)cc(C(F)(F)F)c1)c1cccc(Cl)c1`, the IC50 in data set [1] stood at 5.61 µM. The CC50 at 48 h in data set [2] was found to be 38.6 µM. For the same compound, in data set [3], the selectivity ratio at 168 h worked out at 6.9.
